{"data": "Experimental data collected from several papers", "PIK3CA M1043I": "Phosphatidylinositol 4,5-bisphosphate 3-kinase catalytic subunit alpha isoform (PIK3CA, Homo sapiens, UniProt P42336, M1043I)", "PIK3CA H1047Y": "Phosphatidylinositol 4,5-bisphosphate 3-kinase catalytic subunit alpha isoform (PIK3CA, Homo sapiens, UniProt P42336, H1047Y)", "PIK3CA C420R": "Phosphatidylinositol 4,5-bisphosphate 3-kinase catalytic subunit alpha isoform (PIK3CA, Homo sapiens, UniProt P42336, C420R)", "PIK3CA Q546K": "Phosphatidylinositol 4,5-bisphosphate 3-kinase catalytic subunit alpha isoform (PIK3CA, Homo sapiens, UniProt P42336, Q546K)", "PIK3CA H1047L": "Phosphatidylinositol 4,5-bisphosphate 3-kinase catalytic subunit alpha isoform (PIK3CA, Homo sapiens, UniProt P42336, H1047L)", "PIK3CA E545K": "Phosphatidylinositol 4,5-bisphosphate 3-kinase catalytic subunit alpha isoform (PIK3CA, Homo sapiens, UniProt P42336, E545K)", "PIK3CA E545A": "Phosphatidylinositol 4,5-bisphosphate 3-kinase catalytic subunit alpha isoform (PIK3CA, Homo sapiens, UniProt P42336, E545A)", "PIK3CA E542K": "Phosphatidylinositol 4,5-bisphosphate 3-kinase catalytic subunit alpha isoform (PIK3CA, Homo sapiens, UniProt P42336, E542K)", "PIK3CA I800L": "Phosphatidylinositol 4,5-bisphosphate 3-kinase catalytic subunit alpha isoform (PIK3CA, Homo sapiens, UniProt P42336, I800L)", "PIK3CA": "Phosphatidylinositol 4,5-bisphosphate 3-kinase catalytic subunit alpha isoform (PIK3CA, Homo sapiens, UniProt P42336)", "note": "Lines come from different studies, so protocols differ."}
{"target": "PIK3CA M1043I", "test": "cell-free assay, competition with immobilised ligand", "setting": "1 µM", "remaining binding": "100%", "SMILES": "Cc1c(C(=O)O)cc(-c2ccc(C3CCNCC3)cc2)c2ccc(-c3ccc(C(F)(F)F)cc3)cc12"}
{"target": "PIK3CA H1047Y", "test": "binding", "setting": "10 µM", "remaining binding": "27%", "SMILES": "CN1CCN(c2ccc(Nc3nccc(-c4cccc([N+](=O)[O-])c4)n3)cc2C(F)(F)F)CC1"}
{"target": "PIK3CA C420R", "test": "cell-free assay, competition with immobilised ligand", "setting": "1 µM", "remaining binding": "92%", "SMILES": "FC(F)(F)c1ccc2c(c1)nc(-c1cccnc1)n2C1CC1"}
{"target": "PIK3CA Q546K", "test": "binding, competition with immobilised ligand", "setting": "1 µM", "remaining binding": "100%", "SMILES": "O=C(NCCCN1CCOCC1)c1ccc(Nc2ncc(Cl)c(-c3ccc(Cl)s3)n2)cc1"}
{"target": "PIK3CA H1047L", "test": "binding", "setting": "1 µM", "remaining binding": "75%", "SMILES": "N[C@H]1CCN(c2nccc(-c3cnn4ncccc34)n2)C1"}
{"target": "PIK3CA H1047Y", "test": "binding, competition with immobilised ligand", "setting": "1 µM", "remaining binding": "81%", "SMILES": "COc1cnc(Nc2cccc(S(N)(=O)=O)c2)nc1N1CCN(c2ccccc2)C(=O)C1"}
{"target": "PIK3CA E545K", "test": "cell-free assay, competition with immobilised ligand", "setting": "1 µM", "remaining binding": "74%", "SMILES": "CCC(=O)N[C@H]1CC[C@@H](C(=O)N(C)c2ccc(-c3nc4ccccc4o3)cc2)C1"}
{"target": "PIK3CA M1043I", "test": "binding", "setting": "1 µM", "remaining binding": "100%", "SMILES": "C[C@H]1CCN(c2nccc(-c3cnn4ncccc34)n2)C1"}
{"target": "PIK3CA M1043I", "test": "binding, competition with immobilised ligand", "setting": "1 µM", "remaining binding": "100%", "SMILES": "O=C(c1ccc(Nc2ncc(Cl)c(-c3ccc(Cl)s3)n2)cc1)N1CCC(N2CCCC2)CC1"}
{"target": "PIK3CA M1043I", "test": "binding, competition with immobilised ligand", "setting": "1 µM", "remaining binding": "79%", "SMILES": "CNC(=O)[C@@H]1CC[C@@H](n2c(-c3ccc4cnccc4c3)nc3ccc(C(=O)NCc4cccc(C(N)=O)c4)cc32)C1"}
{"target": "PIK3CA E545A", "test": "binding, competition with immobilised ligand", "setting": "1 µM", "remaining binding": "99%", "SMILES": "O=C(c1ccc(Nc2ncc(Cl)c(-c3cc4ccccc4s3)n2)cc1)N1CCC(N2CCCC2)CC1"}
{"target": "PIK3CA H1047L", "test": "binding", "setting": "1 µM", "remaining binding": "76%", "SMILES": "COc1ccnn2ncc(-c3ccnc(N(C)C)n3)c12"}
{"target": "PIK3CA H1047L", "test": "cell-free assay, competition with immobilised ligand", "setting": "1 µM", "remaining binding": "69%", "SMILES": "CC(=O)C1=C(C)N(c2cccc(C(F)(F)F)c2)C(=O)N[C@@H]1c1ccc(C#N)nc1"}
{"target": "PIK3CA M1043I", "test": "binding, competition with immobilised ligand", "setting": "1 µM", "remaining binding": "62%", "SMILES": "Nc1ncc2c(n1)-c1c([nH]c3ccc(C#CC4CC4)cc13)CCCC2"}
{"target": "PIK3CA E542K", "test": "cell-free assay, competition with immobilised ligand", "setting": "0.1 µM", "remaining binding": "100%", "SMILES": "CC(C)CC(=O)N1CCc2nc(-c3ccc(Br)cc3)nc(N(C)Cc3ccccc3)c2C1"}
{"target": "PIK3CA H1047Y", "test": "binding", "setting": "1 µM", "remaining binding": "98%", "SMILES": "Cc1cnn2ncc(-c3ccnc(N(C)C)n3)c2c1"}
{"target": "PIK3CA I800L", "test": "binding, competition with immobilised ligand", "setting": "1 µM", "remaining binding": "0%", "SMILES": "C=CC(=O)N1CCC(C(=O)NCC(=O)N2CCN(c3nc(-c4cnc(N)nc4C(F)F)nc(N4CCOCC4)n3)CC2)CC1"}
{"target": "PIK3CA Q546K", "test": "binding", "setting": "1 µM", "remaining binding": "42%", "SMILES": "CC1CCCN1c1nccc(-c2cnn3ncccc23)n1 (stereo not shown)"}
{"target": "PIK3CA Q546K", "test": "binding, competition with immobilised ligand", "setting": "1 µM", "remaining binding": "100%", "SMILES": "O=C(c1ccc(Nc2nccc(-c3cc4ccccc4s3)n2)cc1)N1CCC(N2CCCC2)CC1"}
{"target": "PIK3CA E545K", "test": "binding", "setting": "1 µM", "remaining binding": "63%", "SMILES": "CN(C)c1ncc(F)c(-c2cnn3ncccc23)n1"}
{"target": "PIK3CA H1047L", "test": "cell-free assay, competition with immobilised ligand", "setting": "1 µM", "remaining binding": "60%", "SMILES": "Nc1cnc(N2CCc3cc(S(=O)(=O)Nc4c(F)cc(Cl)cc4F)cc(N4CCCC4=O)c32)nc1"}
{"target": "PIK3CA C420R", "test": "binding, competition with immobilised ligand", "setting": "0.1 µM", "remaining binding": "98%", "SMILES": "C[C@@H](c1ccc(-n2cnc3c(N)ncnc32)cc1)N1CCc2nn(C)c(Cc3ccccc3)c2C1=O"}
{"target": "PIK3CA E542K", "test": "binding, competition with immobilised ligand", "setting": "1 µM", "remaining binding": "96%", "SMILES": "O=C(N[C@H]1CCCCC/C=C\\C2C[C@@]2(C(=O)O)NC(=O)[C@@H]2C[C@@H](Oc3ccncc3)CN2C1=O)OC1CCCC1 (stereo partly shown)"}
{"target": "PIK3CA H1047L", "test": "binding, competition with immobilised ligand", "setting": "10 µM", "remaining binding": "100%", "SMILES": "c1cncc(-c2cccc(Nc3nccc(NC4CCCCC4)n3)c2)c1"}
{"target": "PIK3CA", "test": "binding, competition with immobilised ligand", "setting": "1 µM", "remaining binding": "93%", "SMILES": "O=C(NCCCN1CCOCC1)c1ccc(Nc2nccc(-c3cc4ccccc4s3)n2)cc1"}
{"target": "PIK3CA E545A", "test": "binding, competition with immobilised ligand", "setting": "1 µM", "remaining binding": "100%", "SMILES": "O=C(NCC1CCOCC1)c1n[nH]cc1NC(=O)c1c(F)cccc1F"}
{"target": "PIK3CA I800L", "test": "binding, competition with immobilised ligand", "setting": "1 µM", "remaining binding": "95%", "SMILES": "CCN1CCN(Cc2ccc(C(=O)Nc3ccc(C)c(Oc4ccc5c(c4)CC(=O)N5)c3)cc2C(F)(F)F)CC1"}
{"target": "PIK3CA Q546K", "test": "cell-free assay, competition with immobilised ligand", "setting": "5 µM", "remaining binding": "99%", "SMILES": "COc1ncc2cc3ccccc3nc2c1C#N"}
{"target": "PIK3CA E545A", "test": "cell-free assay, competition with immobilised ligand", "setting": "1 µM", "remaining binding": "75.4%", "SMILES": "CC1=C(C#N)[C@@H](c2ccc3[nH]nc(C)c3c2)C(C#N)=C(c2ccc(Cl)cc2)N1"}
{"target": "PIK3CA E542K", "test": "binding, competition with immobilised ligand", "setting": "1 µM", "remaining binding": "88%", "SMILES": "O=C(Nc1c[nH]nc1C(=O)NC1CCNCC1)c1cc(F)cc(F)c1"}
{"target": "PIK3CA", "test": "binding", "setting": "1 µM", "remaining binding": "79%", "SMILES": "c1cnn2ncc(-c3ccnc(N4CCC45COC5)n3)c2c1"}
{"target": "PIK3CA E545A", "test": "binding, competition with immobilised ligand", "setting": "1 µM", "remaining binding": "100%", "SMILES": "COc1cnc(Nc2cccc(S(N)(=O)=O)c2)nc1N1CCN(c2ccccc2)CC1"}
{"target": "PIK3CA E545A", "test": "binding", "setting": "1 µM", "remaining binding": "100%", "SMILES": "CN(CCCC(F)(F)F)c1nccc(-c2cnn3ncccc23)n1"}
{"target": "PIK3CA E545A", "test": "binding, competition with immobilised ligand", "setting": "1 µM", "remaining binding": "77%", "SMILES": "Cc1cnc(Nc2ccc(C(=O)N3CCC(N4CCCC4)CC3)cc2)nc1-c1cc2ccccc2s1"}
